From PubChem
b-catenin transl: modulators of beta-catenin nuclear translocation, primary screen, imaging, HeLa cells, immunofluorescence, high-content | nuclear translocation activity, % at 5 µM | 190,000 compounds, 0.3% hits | AID 1665, 2009;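 active means nuclear translocation activity above 50% at 5 µM, with a well cell count of 50 or more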;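 further: per-cell ratio of nuclear to cytoplasmic median beta-catenin stain intensity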
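Test system: human HeLa cell line; Doses: 5 µM primary, 0.02–20 µM confirmation; Incubation: 24 h compound exposure, 37°C; Detection: beta-catenin immunofluorescence imaging with DAPI; Read-out: beta-catenin nuclear/cytoplasmic ratio, % activation.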
Dynein cargo inh: inhibitors of GR-EGFP nuclear translocation, primary screen, dynein cargo transport inhibitor project, imaging, high-content, 3617.4 mouse cells. test concentration mostly 20 µM; stimulated with dexamethasone, 1 µM; active compounds read low. z-score, hits read low. 220,000 compounds, 0.47% hits. AID 1381, 2008;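 active means plate z-score of nuclear minus cytoplasmic receptor signal below a set negative limit, without overly bright fluorescence or cell loss, cut at about -3.5 in these data, passing the limit was not always enough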;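 further: z-score of nuclear minus cytoplasmic ring GR-EGFP intensity difference per well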
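Also added – dexamethasone, 1.0 µM final · Buffer or medium – tet-free, stripped-serum medium · Schedule – induction 48 h, compound 1 h, agonist 30 min · Detection – formaldehyde fixation, Hoechst nuclear stain, 10x automated fluorescence imaging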
HSV augment: enhancers of HSV replication in host cells, fold increase, host cell viability | HSV replication augmentation in cells | 220,000 compounds, 0.005% hits | AID 1956, 2009 | maximum fold increase; in the data active means maximum fold increase above about 1.5; tested in PC3 cells
L major viab: Leishmania major promastigote growth inhibition, primary screen | Leishmania major promastigotes, resazurin fluorescence viability | inhibition, % at 10 µM | 200,000 compounds, 9% hits | AID 1063, 2008; in the data active means inhibition above about 50%;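 further: promastigotes grown with compound for 44 hours at 28 °C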
MT stabilize HCS: microtubule stabilizers in HeLa cells, primary screen, imaging, high-content imaging. % tubulin-high responders, % at 10 µM. HeLa tubulin immunostaining HCS, 24 h; share of cells brighter than vehicle mean+2SD. 200,000 compounds, 0.83% hits;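 active means plate Z-score above 3 for both tubulin-high and condensed-nucleus cell shares, with cell loss under 80%, at 10 µM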;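 further: anti alpha tubulin signal scored within the nucleus-defined area of each cell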
A number is an active result; 0 = inactive; - = no result given. Shown are actives, neighbours in structure and some others; about 8.9% of the full set was active somewhere.

SMILES | b-catenin transl | Dynein cargo inh | HSV augment | L major viab | MT stabilize HCS
Cc1ccc(OCC(=O)NCCC2=CCCCC2)cc1 | - | 0 | 0 | 0 | 0
C=CCn1nc([N+](=O)[O-])nc1Sc1cccc2cccnc12 | 0 | 0 | 0 | 58 | 0
Cc1ccc(N(C(=O)c2ccccc2Cl)C2=NC(C)CS2)c(C)c1 (stereo not given) | 0 | 0 | 0 | 94 | 0
O=C(O)CCC(=O)Nc1ccccc1C(=O)Nc1ccccc1 | 0 | 0 | 0 | 0 | 0
O=C(Cc1ccc(Br)cc1)NNC(=O)Nc1ccc(Cl)cc1 | 0 | 0 | 0 | 72 | 0
Cc1ccc(NC(=O)Cc2c(O)c3ccccc3[nH]c2=O)c(C)c1 | 0 | 0 | 0 | - | -
COc1ccc(-c2cc(C(F)(F)F)n3nc(C(=O)N4CCCCC4)cc3n2)cc1 | 0 | 0 | 0 | 0 | 0
Cc1ccc(Oc2ccc(/C=N/O)cn2)cc1 | - | 0 | 0 | 0 | 0
OCCNc1ncnc2c1c(-c1ccccc1)c(-c1ccccc1)n2Cc1ccco1 | 0 | 0 | 0 | 0 | 0
O=C(C1=C[C@H](C2CCCCC2)C[C@H](OCCCCO)O1)N1CCN(Cc2ccccc2)CC1 | 0 | 0 | 0 | 59 | 0
Nc1nc(Cl)cc(N2CCC(c3cc(-c4ccc(Cl)cc4)n[nH]3)CC2)n1 | - | 0 | 0 | 100 | 0
Cc1cc(C(=O)NCCCn2ccnc2)sc1-c1ccccc1 | 0 | 0 | 0 | 99.3 | 0
COc1cc2c(-c3ccc(O)cc3)nc3c(c(C)nn3-c3ccccc3)c2cc1OC | 0 | 0 | 0 | 63 | 0
CN1CCCC1CCNS(=O)(=O)c1ccc(Br)cc1 (stereo not given) | 0 | 0 | 0 | 96.1 | 0
COc1cccc(C(=O)Nc2nc3ccccc3[nH]2)c1 | - | 0 | 0 | 0 | 0
Cc1nn(-c2cccc(Cl)c2)c2nc(C(F)(F)F)[nH]c(=O)c12 | 0 | 0 | 0 | 0 | 0
Cc1ccc(NC(=O)CSc2nc3ccccc3c(=O)n2CCCC(=O)NCCCN2CCOCC2)cc1C | 0 | 0 | 0 | 0 | 0
Clc1ccc(CN(CC2CCCO2)C(c2cccs2)c2nnnn2C2CCCC2)cc1 (stereo not given) | 0 | 0 | 0 | 55 | 0
CCOc1cc(CN2CCC(CO)(Cc3cccc(C(F)(F)F)c3)CC2)ccc1OC | 0 | 0 | 0 | 84.9 | 0
O=C(Nc1cc(C(F)(F)F)ccc1N1CCOCC1)c1ccccc1 | 0 | 0 | 0 | 0 | 0
O=C(/C=C/c1ccccc1Cl)Nn1cnc2ccccc2c1=O | 0 | 0 | 0 | 79.1 | 0
O=C(N/N=C\C=C\c1ccc2c(c1)OCO2)C1COc2ccccc2O1 (stereo not given) | 0 | 0 | 0 | 65.3 | 0
CN1CCN(C2=Cc3ccccc3Sc3cc(F)c(F)cc32)CC1 | - | 0 | 0 | 101 | 0
O=[N+]([O-])c1cc(S(=O)(=O)N2CCCC2)ccc1N/N=C/c1cccnc1 | 0 | 0 | 0 | 60 | 0
COc1ccc(C2c3c(ncn(CCN4CCOCC4)c3=N)Oc3ccc4ccccc4c32)cc1OC (stereo not given) | 0 | 0 | 0 | 100 | 0
SMILES | b-catenin transl | Dynein cargo inh | HSV augment | L major viab | MT stabilize HCS
O=[N+]([O-])c1ccc(Sc2cccc3cccnc23)c([N+](=O)[O-])c1 | 0 | 0 | 0 | 96 | 0
O=C(Nc1ccc(CN2CCOCC2)cc1)c1ccc(-c2ccc(Cl)cc2Cl)o1 | 0 | 0 | 0 | 73.5 | 0
COCCOC(=O)c1[nH]c2c(c1C)C(=O)CC(c1ccc(N(C)C)cc1)C2 (stereo not given) | 0 | 0 | 0 | 0 | 0
CC1=C(C)C(=O)NC(Nc2nc(C)c3cc(C)cc(C)c3n2)N1 (stereo not given) | - | 0 | - | 100 | 0
Brc1ccccc1CN1CCC(N2CCCCC2)CC1 | 0 | 0 | 0 | 100.4 | 0
CCOc1nc2c(c(=O)n(C)c(=O)n2C)n1Cc1ccccc1Cl | 0 | 0 | 0 | 0 | 0
O=C(O)c1cc(=O)[nH]c2c(Cl)cccc12 | 0 | 0 | 0 | 0 | 0
NC(=O)COC(=O)c1ccc(Cl)c(S(=O)(=O)N2CCCCCC2)c1 | 0 | 0 | 0 | 0 | 0
Cc1csc2ncc(C(=O)NCCC(c3ccccc3)c3ccccc3)c(=O)n12 | 0 | 0 | 0 | - | -
CCc1ccc2[nH]c(=O)c(CN(CCN(C)C)C(=O)Nc3ccccc3OC)cc2c1 | 0 | 0 | 0 | 0 | 0
COc1ccc(C(=O)Nc2nc3c(s2)Cc2cc(OC)ccc2-3)cc1 | 0 | 0 | 0 | 96 | 0
COc1ccc(NC(=O)Nc2ccc(C)cc2OC(F)F)cc1OC | 0 | 0 | 0 | 0 | 0
CC(=O)N1CC2(NC(=O)c3ccccc3N2)c2ccccc21 (stereo not given) | 0 | 0 | - | 0 | 0
O=C(CNS(=O)(=O)c1ccc(Br)cc1)N1CCN(c2ccc(F)cc2)CC1 | 0 | 0 | 0 | 0 | 0
CCN(CC)S(=O)(=O)c1cc(NS(=O)(=O)c2ccccc2)ccc1C | 0 | 0 | 0 | 52 | 0
Cc1ccc(Nc2ccccc2)cc1 | 0 | 0 | 0 | 0 | 0
CCN1C(=O)CC(N2CCN(c3ccc(C(=O)c4ccncc4)cc3)CC2)C1=O (stereo not given) | 0 | 0 | 0 | 73 | 0
S=C(NCc1ccccc1)N1CCN(Cc2ccc3c(c2)OCO3)CC1 | 0 | 0 | 0 | 92 | 0
C/C(=C(\C#N)C(=O)NCCN1CCOCC1)N(C)C | 0 | 0 | 0 | 0 | 0
Cc1ccccc1-n1nc2c(c1NC(=O)/C=C\c1ccc3c(c1)OCO3)CSC2 | 0 | 0 | - | 68 | 0
Cc1ccc(-c2nn3c(C)nnc3s2)cc1NC(=O)C(C)C | - | 0 | 0 | 0 | 0
O=C(C[N+]1(CC#Cc2ccccc2)CCOCC1)c1ccc(Cl)cc1 | 0 | 0 | 0 | 0 | 0
CCN(CC)CCNC(=O)c1ccc(NC(=O)c2ccc(Cl)c(S(=O)(=O)N3CCCCCC3)c2)cc1 | 0 | 0 | 0 | - | -
CCOCC(=O)Nc1cccc(-c2nc3cccnc3s2)c1C | 0 | 0 | 0 | 0 | 0
CC(C)OCCCN1C(=O)c2[nH]nc(-c3ccccc3O)c2C1c1cccc(Cl)c1 (stereo not given) | 0 | 0 | 0 | 70 | 0
Cc1cc(NC(=O)CN2CCN(C/C=C/c3ccccc3)CC2)c([N+](=O)[O-])cc1C | 0 | 0 | 0 | 85 | 0
CNc1nc2c3ccccc3n(C(C)=O)c2s1 | - | 0 | 0 | 0 | 0
Cc1cc(N2CCC(C)CC2)c(F)cc1[N+](=O)[O-] | 0 | 0 | 0 | 0 | 0
O=C(N/N=C/c1ccc[nH]1)c1ccccc1OCc1ccccc1Cl | 0 | 0 | 0 | 0 | 0
CCn1nnc(NC(=O)Cc2ccc(Cl)cc2)n1 | 0 | 0 | 0 | 0 | 0
